This note sets out measurements from ChEMBL document CHEMBL1126679 (J Med Chem, 1993).

The target of test [1] is T1, D(2) dopamine receptor (Homo sapiens, UniProt P14416). As to the kind of experiment: Intrinsic activity against dopamine D 2 receptor. Type of test: functional. To be noted: Cricetulus griseus. A digest of the protocol: (§1)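 Membranes from CHO cells stably transfected with D2 receptor. Low-affinity agonist state affinity came from [3H]raclopride displacement with high GTP, and high-affinity state affinity from [3H]U-86170 displacement without GTP.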

Test [2] in a line: Binding affinity against 5-hydroxytryptamine 1A receptor from bovine hippocampus, used [3H]8-OH-DPAT as radioligand.
Test [3] deals with T1, D(2) dopamine receptor. Kind of test: Compound was tested for agonistic activity against D2 receptor from cloned CHO cells, used [3H]U-86170 as radioligand. Type of test: functional, cell-based, Cricetulus griseus.
Test [4] concerns the target D(2) dopamine receptor (Rattus norvegicus, UniProt P61169). Kind of test: Compound was tested for antagonistic activity against D2 receptor from rat striatum, used [3H]raclopride as radioligand. Type of test: functional.
The nature of test [5]: (§2) Intrinsic activity was 100% of highest possible agonist. Format: functional. A digest of the protocol:
as §1

The nature of test [6]: as §2. Type of test: functional. The source holds these as a separate data set.
Test [7] deals with T1, D(2) dopamine receptor. Kind of test: Intrinsic activity was Determined. Type of test: functional.
Test [8] in a line: Intrinsic activity was 0%of highest possible antagonist. Format: functional. A digest of the protocol:
as §1

The structures appear in SMILES notation.

Sequence of D(2) dopamine receptor (Rattus norvegicus, UniProt P61169) (P61169 whole entry): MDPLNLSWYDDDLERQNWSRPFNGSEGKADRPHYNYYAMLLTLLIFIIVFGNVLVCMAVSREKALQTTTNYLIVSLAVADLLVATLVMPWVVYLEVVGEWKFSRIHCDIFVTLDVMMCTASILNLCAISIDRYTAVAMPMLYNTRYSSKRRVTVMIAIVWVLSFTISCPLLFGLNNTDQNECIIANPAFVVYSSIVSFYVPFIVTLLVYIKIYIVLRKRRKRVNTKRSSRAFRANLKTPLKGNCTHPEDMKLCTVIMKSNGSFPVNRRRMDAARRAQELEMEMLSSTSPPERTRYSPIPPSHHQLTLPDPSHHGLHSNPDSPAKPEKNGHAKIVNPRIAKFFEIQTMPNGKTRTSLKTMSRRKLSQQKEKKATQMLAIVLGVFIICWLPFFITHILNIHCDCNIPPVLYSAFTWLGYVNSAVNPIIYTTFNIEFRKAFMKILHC
T1 sequence (P14416 whole entry): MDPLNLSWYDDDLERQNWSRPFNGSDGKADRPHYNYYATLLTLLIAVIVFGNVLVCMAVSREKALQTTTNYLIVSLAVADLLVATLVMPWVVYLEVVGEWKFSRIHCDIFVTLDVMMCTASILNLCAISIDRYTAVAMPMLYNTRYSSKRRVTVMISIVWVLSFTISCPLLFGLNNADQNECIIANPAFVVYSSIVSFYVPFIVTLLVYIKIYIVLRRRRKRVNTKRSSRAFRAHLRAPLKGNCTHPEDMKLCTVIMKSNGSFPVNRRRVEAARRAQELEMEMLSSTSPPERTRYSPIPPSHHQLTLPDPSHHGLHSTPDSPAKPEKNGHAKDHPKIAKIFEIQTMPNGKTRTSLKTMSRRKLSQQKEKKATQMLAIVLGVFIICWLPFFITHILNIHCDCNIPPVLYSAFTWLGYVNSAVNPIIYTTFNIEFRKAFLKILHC

What is called Ki is a dissociation constant, usually derived from enzyme kinetics or from competition with a known ligand. Lower therefore signals a stronger hold on the target. As for `CCCN1[C@@H](C)C[C@@H]2Cc3cccc(OC)c3C[C@@H]21`, the Intrinsic activity at D(2) dopamine receptor [1] turned out to be 21%. Also, the affinity in test [2], expressed as Ki, was 11 nM. `CCCN1[C@H](C)C[C@@H]2Cc3cccc(OC)c3C[C@@H]21`: the Ki in test [2] stood at 384 nM. At D(2) dopamine receptor [3], `Cc1[nH]c2cccc3c2c1C[C@@H]1C3C[C@H](NC(=O)C(C)(C)C)CN1C` (some centres undefined) returned a Ki of 3.1 nM. For the same molecule, the Intrinsic activity at D(2) dopamine receptor [1] came out at 11%. With `CN1C[C@@H](NC(=O)C(C)(C)C)CC2c3cccc4[nH]c(Cl)c(c34)C[C@H]21` (some centres undefined), the Ki at D(2) dopamine receptor [3] turned out to be 3.6 nM; at D(2) dopamine receptor [4], 0.47 nM. In addition, the Intrinsic activity on D(2) dopamine receptor [1] was 0%. For `C=CCN1CC[C@H]2c3c(cccc3OC)CC[C@H]21` [listing 1 of 2 here], the Ki at D(2) dopamine receptor [3] worked out at 6.7 nM. On to `CCCN(CCC)[C@@H]1Cc2cccc3[nH]c(=O)n(c23)C1`, for which the inhibitory constant (Ki) was 1.7 nM on D(2) dopamine receptor [3] and 5.4 nM at D(2) dopamine receptor [4].

On to `CCCN[C@@H]1CCc2c(OC)cccc2[C@@H]1C`, for which the Ki on D(2) dopamine receptor [3] turned out to be 14 nM; at D(2) dopamine receptor [4] it was 179 nM. For the same molecule, the Intrinsic activity at D(2) dopamine receptor [1] was 3%. Take `CCCN(CCC)[C@@H]1CCc2c(OC)cccc2[C@@H]1C`: the Ki worked out at 13 nM at D(2) dopamine receptor [3] and 22 nM at D(2) dopamine receptor [4]. Further, the Intrinsic activity on D(2) dopamine receptor [1] is 0. Consider `CCCN1CC[C@H]2c3c(cccc3OC)CC[C@H]21` [listing 1 of 2 here], for which the Ki in test [2] was 0.2 nM. As for `C=CCN1CC[C@H]2c3cccc(O)c3CC[C@H]21`, the figures for the Ki at D(2) dopamine receptor [3] and on D(2) dopamine receptor [4] were 108 nM and 49 nM, respectively. In addition, at D(2) dopamine receptor [1], the Intrinsic activity came out at 22%.

In the case of `C=CCN1CC[C@@H]2c3cccc(O)c3CC[C@@H]21`, the Ki at D(2) dopamine receptor [3] came to 59 nM; on D(2) dopamine receptor [4] it was 259 nM. For the same molecule, the Intrinsic activity on D(2) dopamine receptor [1] was determined as 47%. The molecule `C=CCN1CC[C@@H]2c3cccc(OC)c3CC[C@@H]21` registered a Ki on D(2) dopamine receptor [4] greater than 1000 nM. Consider `C=CCN1CC[C@@H]2Cc3c(O)cccc3C[C@H]21`, for which the Intrinsic activity on D(2) dopamine receptor [1] came out at 106%.

As to `C=CCN1CC[C@@H]2Cc3c(cccc3OC)C[C@H]21`, the Intrinsic activity in test [5] turned out to be 100%. As to `C=CCN1CC[C@H]2c3c(cccc3OC)CC[C@H]21` [listing 2 of 2 here], at D(2) dopamine receptor [1], the Intrinsic activity came out at 24%. Consider `C=CCN1CC[C@H]2c3cccc(OC)c3CC[C@H]21`, for which, at D(2) dopamine receptor [1], the Intrinsic activity was 0%. On to `CCCN(CCC)[C@@H]1Cc2cccc3nc(O)n(c23)C1`, for which, in test [6], the Intrinsic activity turned out to be 91.

On to `CCCN1CC[C@@H]2Cc3c(O)cccc3C[C@H]21`, for which the Intrinsic activity at D(2) dopamine receptor [1] came out at 109%. On to `CCCN1CC[C@@H]2Cc3c(cccc3OC)C[C@H]21`, for which the Intrinsic activity on D(2) dopamine receptor [1] came out at 37%. As for `CCCN1CC[C@H]2c3c(cccc3OC)CC[C@H]21` [listing 2 of 2 here], at D(2) dopamine receptor [1], the Intrinsic activity came out at 37%. Turning to `CCCN1C[C@H](CSC)C[C@@H]2c3cccc4[nH]cc(c34)C[C@H]21`, the Intrinsic activity at D(2) dopamine receptor [1] worked out at 66%. As to `C=CCN1CCC2Cc3c(cccc3OC)C[C@H]21` (mixture of isomers), the inhibition constant (Ki) on D(2) dopamine receptor [4] was greater than 1000 nM. In addition, in test [5], the Intrinsic activity is 100%.

For the molecule `CCCN1CCC2Cc3c(O)cccc3C[C@H]21` (mixture of isomers), the inhibitory constant (Ki) at D(2) dopamine receptor [3] was found to be 2.4 nM; on D(2) dopamine receptor [4] it was 17 nM. Moreover, the Intrinsic activity on D(2) dopamine receptor [1] worked out at 79%. The molecule `C=CCN1CCC2c3cccc(OC)c3CC[C@@H]21` (mixture of isomers) registered a Ki on D(2) dopamine receptor [4] of 99 nM. For the same molecule, the Intrinsic activity at D(2) dopamine receptor [1] turned out to be 0%. As to `CCCN1CCC2Cc3c(cccc3OC)C[C@H]21` (mixture of isomers), the Ki on D(2) dopamine receptor [3] turned out to be 100 nM; at D(2) dopamine receptor [4] it was 877 nM. For the same molecule, the Intrinsic activity at D(2) dopamine receptor [1] is 100%.

On to `C=CCN1CCC2Cc3c(O)cccc3C[C@H]21` (mixture of isomers), for which the Ki on D(2) dopamine receptor [3] stood at 1.4 nM; at D(2) dopamine receptor [4], 25 nM. Besides, at D(2) dopamine receptor [1], the Intrinsic activity is 91%. On to `C=CCN1CCC2c3cccc(OC)c3CC[C@H]21` (mixture of isomers), for which, on D(2) dopamine receptor [1], the Intrinsic activity came to 0%. Molecule `C=CCN1CCC2c3c(O)cccc3CCC21` (racemic) came in with a Ki at D(2) dopamine receptor [4] of 25 nM. Besides, the Intrinsic activity at D(2) dopamine receptor [1] turned out to be 13%. As to `CCCN1CCC2Cc3c(O)cccc3CC21` (racemic), the values for the Ki at D(2) dopamine receptor [3] and at D(2) dopamine receptor [4] were 11 nM and 296 nM, respectively. In addition, the Intrinsic activity at D(2) dopamine receptor [1] worked out at 61%. For the molecule `C=CCN1CCC2Cc3c(cccc3OC)CC21` (racemic), on D(2) dopamine receptor [4], the Ki was determined as 429 nM. For `CCCN(CCC)[C@@H]1Cc2cccc3c2N(C1)C(=O)NC3` (racemic), the Ki at D(2) dopamine receptor [3] is 58 nM; on D(2) dopamine receptor [4], greater than 1000 nM. Also, on D(2) dopamine receptor [1], the Intrinsic activity amounted to 30%. Turning to `CCCN(CCC)[C@@H]1Cc2cccc3ccc(=O)n(c23)C1` (racemic), the Ki on D(2) dopamine receptor [3] was 3.5 nM; at D(2) dopamine receptor [4], 18.8 nM. The Intrinsic activity at D(2) dopamine receptor [1] was found to be 79%. With `C=CCN1CC[C@H]2c3c(cccc3OC)CC[C@H]21` (racemic) [listing 1 of 2 here], the affinity on D(2) dopamine receptor [3] corresponds to a Ki of 7 nM. Molecule `C=CCN1CCC2c3c(cccc3OC)CCC21` (racemic) had a Ki on D(2) dopamine receptor [3] of 8.5 nM. In addition, the Intrinsic activity on D(2) dopamine receptor [1] came to 0%. On to `CCCN(CCC)[C@@H]1Cc2cccc3c2N(CC(=O)N3)C1` (racemic), for which the Ki at D(2) dopamine receptor [4] came out at 28 nM. Further, the Intrinsic activity at D(2) dopamine receptor [1] was determined as 70%. In the case of `CCCN(CCC)[C@@H]1Cc2cccc3nc(S)n(c23)C1` (racemic), the Ki on D(2) dopamine receptor [3] was found to be 0.6 nM; on D(2) dopamine receptor [4], 39 nM. Also, the Intrinsic activity at D(2) dopamine receptor [1] worked out at 100%. At D(2) dopamine receptor [4], `CCCN1C[C@H]2c3c(cccc3OC)CC[C@H]21` (racemic) gave a Ki of 329 nM. On the same count and under the same terms, the figure for `CCCN1CC[C@H]2c3c(cccc3OC)CC[C@H]21` (racemic) is greater than 1000 nM. Molecule `C=CCN1CC[C@H]2c3c(O)cccc3CC[C@H]21` (racemic) showed a Ki at D(2) dopamine receptor [3] of 153 nM. Further, the Intrinsic activity at D(2) dopamine receptor [7] is 7%.

As for `Oc1cccc2c1CC[C@@H]1NCCC[C@@H]21` (racemic), the Ki is 11 nM at D(2) dopamine receptor [3] and 38 nM on D(2) dopamine receptor [4]. In addition, the Intrinsic activity on D(2) dopamine receptor [1] stood at 53. On to `C=CCN1CC[C@H]2c3c(cccc3OC)CC[C@H]21` (racemic) [listing 2 of 2 here], for which, at D(2) dopamine receptor [1], the Intrinsic activity came to 15%. As for `CCCN1CC[C@H]2c3cccc(OC)c3CC[C@@H]21` (racemic), the Intrinsic activity in test [8] worked out at 0%. In the case of `CCCN1CCC2c3cccc(O)c3CCC21` (racemic; 14a) [listing 1 of 2 here], the values for the Ki on D(2) dopamine receptor [3] and on D(2) dopamine receptor [4] were 93 nM and 33 nM, respectively. Regarding `CCCN1CCC2c3cccc(O)c3CCC21` (racemic; 14a) [listing 2 of 2 here], the Intrinsic activity at D(2) dopamine receptor [1] worked out at 28%.

`C=CCN1CCC2c3cccc(O)c3CCC21` (racemic; 14c) [listing 1 of 2 here]: the Ki on D(2) dopamine receptor [3] was determined as 4.1 nM. As for `C=CCN1CCC2c3cccc(O)c3CCC21` (racemic; 14c) [listing 2 of 2 here], on D(2) dopamine receptor [1], the Intrinsic activity amounted to 44%.

For `CCCN1CCC2c3cccc(O)c3CCC21` (racemic; 15a) [listing 1 of 2 here], the results for the inhibitory constant (Ki) on D(2) dopamine receptor [3] and on D(2) dopamine receptor [4] were 218 nM and greater than 1000 nM, respectively.

As for `CCCN1CCC2c3cccc(O)c3CCC21` (racemic; 15a) [listing 2 of 2 here], on D(2) dopamine receptor [1], the Intrinsic activity is 1%. Consider `C=CCN1CCC2c3cccc(O)c3CCC21` (racemic; 15c) [listing 1 of 2 here], for which the Ki was 75 nM at D(2) dopamine receptor [3] and 198 nM on D(2) dopamine receptor [4]. Consider `C=CCN1CCC2c3cccc(O)c3CCC21` (racemic; 15c) [listing 2 of 2 here], for which the Intrinsic activity on D(2) dopamine receptor [1] was 29%. As to `C=CCN1CC[C@H]2Cc3c(O)cccc3CC21` (single isomer, unassigned), the Ki at D(2) dopamine receptor [3] came to 235 nM; on D(2) dopamine receptor [4], 47 nM. The Intrinsic activity at D(2) dopamine receptor [1] came out at 21%. Taken in the same sequence, the figures for `CCCN1CC[C@H]2Cc3c(O)cccc3CC21` (single isomer, unassigned) were 917 nM, greater than 630 nM and 18%. With `CCCN1CC[C@H]2c3c(cccc3OC)CC[C@H]21` (single isomer, unassigned), on D(2) dopamine receptor [4], the inhibition constant (Ki) was greater than 1000 nM. Consider `CCCN1CC[C@H]2c3c(O)cccc3CC[C@H]21` (single isomer, unassigned) [listing 1 of 2 here], for which, on D(2) dopamine receptor [3], the Ki was less than 50 nM. For `C=CCN1CC[C@H]2Cc3c(cccc3OC)CC21` (single isomer, unassigned), in test [8], the Intrinsic activity is 0%. For `C=CCN1CC[C@H]2c3c(cccc3OC)CC[C@H]21` (single isomer, unassigned), on D(2) dopamine receptor [1], the Intrinsic activity was 17%. Turning to `CCCN1CC[C@H]2c3c(O)cccc3CC[C@H]21` (single isomer, unassigned) [listing 2 of 2 here], at D(2) dopamine receptor [7], the Intrinsic activity came to 0%.
